Experimental data collected from several papers.
Lines come from different studies, so protocols differ. pIC50: −log10 of the molar value.
Cell line: HeLa
Effect on: cell growth or viability

SMILES | technique | time | quantity | value
COC(=O)CNC(=O)C(=O)OC | – | – | CC50 | > 1000 µM
CCOP(=O)(OCC)[C@@H]1C[C@H](n2cc(C(=O)OC)nn2)ON1C (relative stereo) | – | 72 h | CC50 | > 250 µM
CCCCCCCCCc1cn(CCN2CCN(C(=O)c3c(C)nc4cc(C)ccn34)CC2)nn1 | resazurin | – | CC50 | 62.7 µM
CC(=O)O[C@H]1C(=O)[C@@]2(C)[C@H]([C@H](OC(=O)c3ccccc3)[C@]3(O)C[C@H](OC(=O)[C@H](O)[C@@H](NC(=O)c4ccccc4)c4ccccc4)C(C)=C1C3(C)C)[C@]1(OC(C)=O)CO[C@@H]1C[C@@H]2O | MTT | 48 h | pIC50 | 5.32
COc1ccc(S(=O)(=O)Nc2cc(C#N)ccc2OS(=O)(=O)c2ccc(OC)cc2)cc1 | XTT | 72 h | pIC50 | 4.11
CCOP(=O)(OCC)[C@@H]1C[C@H](n2cc(-c3nccn3C)nn2)ON1C | – | 72 h | CC50 | > 250 µM
COc1cc(NS(=O)(=O)c2ccc([N+](=O)[O-])cc2)cc(OC)c1 | XTT | 72 h | pIC50 | < 4.00
Cc1ccc(-n2cc(CN3CCN(C(=O)c4c(C)nc5ccc(Cl)cn45)CC3)nn2)cc1C | resazurin | – | CC50 | > 100 µM
CNc1ccc(S(=O)(=O)Nc2ccc(OC)nc2)cc1 | XTT | 72 h | pIC50 | < 4.00
CCOP(=O)(OCC)[C@@H]1C[C@H](n2cc(-c3ccccn3)nn2)ON1C | – | 72 h | CC50 | > 250 µM
Cc1ccn2c(C(=O)N3CCN(Cc4cn(-c5ccccc5)nn4)CC3)c(C)nc2c1 | resazurin | – | CC50 | > 100 µM
COc1cc2nnn(S(=O)(=O)c3ccc(N(C)C)cc3)c2cc1OC | XTT | 72 h | pIC50 | 4.26
CCCCCCCCCc1cn(CCN2CCN(C(=O)c3c(C)nc4ccc(Cl)cn34)CC2)nn1 | resazurin | – | CC50 | > 100 µM
CCOP(=O)(OCC)[C@@H]1C[C@@H](n2cc(Cn3ccc(NC(C)=O)nc3=O)nn2)ON1C (racemic) | – | 72 h | CC50 | > 250 µM
COc1ccc(NS(=O)(=O)c2ccc(N)cc2)cc1OC | XTT | 72 h | pIC50 | < 4.00
Cc1ccn2c(C(=O)N3CCN(Cc4cn(-c5ccc(F)c(Cl)c5)nn4)CC3)c(C)nc2c1 | resazurin | – | CC50 | > 100 µM
COc1ccc(OC)c(NS(=O)(=O)c2ccc(OC)c([N+](=O)[O-])c2)c1 | XTT | 72 h | pIC50 | < 4.00
CCOP(=O)(OCC)[C@@H]1C[C@H](n2cc(Cn3cnc4c(N)ncnc43)nn2)ON1C (relative stereo) | – | 72 h | CC50 | ≥ 250 µM
Cc1nc2ccc(Cl)cn2c1C(=O)N1CCN(Cc2cn(-c3cccc([N+](=O)[O-])c3)nn2)CC1 | resazurin | – | CC50 | > 100 µM
